According to publication PMC7047882 (Archives of biochemistry and biophysics, 2019):
Like-named read-outs stand apart in the source and are kept apart here.

Experiments:
bovine brain tubulin [1] = biological target: T1, bovine brain tubulin (Bos taurus, UniProt P81947+Q6B856); assay: biochemical; type: binding; settings: for inhibition at 30 µM: pH 6.9, read-out: Effect on DZA binding (% inhibition ± SE)
bovine brain tubulin [2] = biological target: T1, bovine brain tubulin; assay: Recovery of compound-induced aberrant tubulin polymer by centrifugation; type: biochemical; settings: for tubulin recovery by centrifugation (in words): pH 6.9, 2 mM MgCl2, 22 °C
Method in brief: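 Electrophoretically homogeneous bovine brain tubulin, without gel filtration, was used. Reaction mixtures contained 0.1 M Mes (pH 6.9 or 6.5, adjusted with NaOH) with 2 mM MgCl₂ at 22 °C. The test compound was added from dimethyl sulfoxide stocks, and controls received equal dimethyl sulfoxide. Reactions were run in glass vessels, and aberrant polymer was harvested by centrifugation and read as tubulin in pellets.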

bovine brain tubulin [3] = biological target: T1, bovine brain tubulin; assay: Turbidity development; type: biochemical
Method in brief: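 Electrophoretically homogeneous bovine brain tubulin, without the gel-filtration step used for the binding studies. Reactions were run in glass vessels in 0.1 M Mes, brought to pH 6.5 or 6.9 with NaOH, with MgCl2 (for example 2 mM, 22 °C). Test compounds were added from dimethyl sulfoxide stocks, with the same dimethyl sulfoxide concentration in controls. The read-out was turbidity development.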

tubulin [4] = settings: cited from earlier work
tubulin [5] = settings: cited from earlier work; remark: listed apart in the source
tubulin [6] = settings: cited from earlier work; remark: listed apart in the source
cultured cancer cells = settings: cited from earlier work

T1 sequence (Q6B856 whole entry): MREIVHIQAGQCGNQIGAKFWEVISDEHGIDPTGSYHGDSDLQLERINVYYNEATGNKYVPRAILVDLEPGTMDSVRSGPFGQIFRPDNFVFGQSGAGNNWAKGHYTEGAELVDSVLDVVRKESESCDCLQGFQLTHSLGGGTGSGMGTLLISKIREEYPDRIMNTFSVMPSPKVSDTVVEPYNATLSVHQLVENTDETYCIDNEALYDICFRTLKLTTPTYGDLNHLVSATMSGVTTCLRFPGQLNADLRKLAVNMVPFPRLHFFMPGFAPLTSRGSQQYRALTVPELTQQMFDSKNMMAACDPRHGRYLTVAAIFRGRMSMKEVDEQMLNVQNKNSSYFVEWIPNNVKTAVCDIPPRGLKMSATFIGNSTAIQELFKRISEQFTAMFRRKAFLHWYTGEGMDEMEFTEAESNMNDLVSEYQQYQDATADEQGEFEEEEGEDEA
T1 sequence (P81947 whole entry): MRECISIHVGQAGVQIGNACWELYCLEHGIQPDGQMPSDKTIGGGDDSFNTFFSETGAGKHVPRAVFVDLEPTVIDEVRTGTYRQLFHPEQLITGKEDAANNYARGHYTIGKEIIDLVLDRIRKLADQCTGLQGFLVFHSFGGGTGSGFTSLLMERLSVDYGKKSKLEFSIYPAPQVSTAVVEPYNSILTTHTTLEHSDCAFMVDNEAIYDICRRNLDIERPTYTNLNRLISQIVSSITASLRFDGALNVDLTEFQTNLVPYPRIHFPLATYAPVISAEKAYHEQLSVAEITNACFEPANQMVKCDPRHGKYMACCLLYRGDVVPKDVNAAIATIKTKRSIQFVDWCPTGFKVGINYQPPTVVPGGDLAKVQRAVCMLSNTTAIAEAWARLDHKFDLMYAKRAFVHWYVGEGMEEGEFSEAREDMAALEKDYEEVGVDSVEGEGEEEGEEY

CC(C)[C@H](O)C(=O)N[C@H]1Cc2ccc3c(c2)[C@]24C5=C(N=C(O5)[C@H](C(C)C)NC1=O)c1nc(Cl)c(o1)-c1c(Cl)[nH]c5cccc(c15)-c1cccc2c1N[C@@H]4O3 [DZA, diazonamide A]
inhibition of [^3H]DZA binding to tubulin (in words) (bovine brain tubulin [1]): no inhibition of binding
tubulin recovery by centrifugation (in words) (bovine brain tubulin [2]; 10 and 20 μM compound): large amounts
tubulin recovered in pellets (in words) (bovine brain tubulin [2]; pH 6.5, 2 mM MgCl2, 22 °C): almost all the tubulin
turbidity development (in words) (bovine brain tubulin [3]; 0.1 M Mes (pH 6.5), 2 mM MgCl2, 22 °C): differed little from that with D10
inhibition of binding of [^3H]vinblastine to tubulin (in words) (tubulin [4]): no inhibition
inhibition of binding of [^3H]D10 to tubulin (in words) (tubulin [5]): no inhibition
inhibition of tubulin assembly (in words) (tubulin [6]): potent inhibitor

CC[C@H](C)[C@@H]([C@@H](CC(=O)N1CCC[C@H]1[C@H](OC)[C@@H](C)C(=O)N[C@@H](Cc1ccccc1)c1nccs1)OC)N(C)C(=O)[C@@H](NC(=O)[C@H](C(C)C)N(C)C)C(C)C [D10, dolastatin 10]
inhibition of [^3H]DZA binding to tubulin (in words) (bovine brain tubulin [1]; without a tubulin preincubation): inhibition was negligible
tubulin recovery by centrifugation (in words) (bovine brain tubulin [2]; 10 and 20 μM compound): even larger amounts
turbidity development (in words) (bovine brain tubulin [3]; all conditions examined): Extensive turbidity development

CC[C@]1(O)C[C@@H]2CN(CCc3c([nH]c4ccccc34)[C@@](C(=O)OC)(c3cc4c(cc3OC)N(C)[C@H]3[C@@](O)(C(=O)OC)[C@H](OC(C)=O)[C@]5(CC)C=CCN6CC[C@]43[C@@H]65)C2)C1 [Vinblastine, vinblastine]
inhibition of [^3H]DZA binding to tubulin (in words) (bovine brain tubulin [1]): absolutely no inhibitory effect
Effect on DZA binding (% enhancement ± SE; indicated by E before the value) (bovine brain tubulin [1]; pH 6.9): E 11 ± 5%
tubulin recovery by centrifugation (in words) (bovine brain tubulin [2]; 20 μM compound): even larger amounts

COc1ccc(/C=C\c2cc(OC)c(OC)c(OC)c2)cc1O [Combretastatin A-4, combretastatin A-4]
inhibition at 30 µM (bovine brain tubulin [1]): 17 ± 3%

CN[C@H](C(=O)N[C@H](C(=O)N(C)[C@H](/C=C(\C)C(=O)O)C(C)C)C(C)(C)C)C(C)(C)c1cn(C)c2ccccc12 [Hemiasterlin, hemiasterlin]
inhibition at 30 µM (bovine brain tubulin [1]): 43 ± 3%
tubulin recovery by centrifugation (in words) (bovine brain tubulin [2]; 20 μM compound): a moderate amount

COc1ccc(C[C@H]2NC(=O)/C=C/C[C@@H]([C@H](C)[C@H]3O[C@@H]3c3ccccc3)OC(=O)[C@H](CC(C)C)OC(=O)[C@H](C)CNC2=O)cc1Cl [Cryptophycin 1, cryptophycin 1]
maximal inhibition of [^3H]DZA binding (bovine brain tubulin [1]; preincubated tubulin, near maximal with 3 μM compound): 50-60%
turbidity development (in words) (bovine brain tubulin [3]; most conditions examined): little turbidity development
IC50 values for cultured cancer cells (in words) (cultured cancer cells): picomolar

COc1cc2cc(c1Cl)N(C)C(=O)C[C@H](OC(=O)[C@H](C)N(C)C(C)=O)[C@]1(C)O[C@H]1[C@H](C)[C@@H]1C[C@@](O)(NC(=O)O1)[C@H](OC)/C=C/C=C(\C)C2 [Maytansine, maytansine]
inhibition at 30 µM (bovine brain tubulin [1]): 9.2 ± 6%
